Assay outcomes (PubChem)
In the library only some 2.4% were active in any assay of this set; here they are far more common.
ROMK mod: modulates human ROMK potassium channel activity; Tet-inducible ROMK, thallium flux fluorescence; actives lie on both sides; AID 1918; hit rate 2% among 130,000; B-score at 10 µM; P48048;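 active means signal ratio slope over the read window, or its plate-corrected B-score, at least 3 SD from the plate mean, either direction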;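 further: B-score of the F/F0 ratio slope over 7 to 12 s after thallium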
Target sequence (P48048 whole entry, looked up): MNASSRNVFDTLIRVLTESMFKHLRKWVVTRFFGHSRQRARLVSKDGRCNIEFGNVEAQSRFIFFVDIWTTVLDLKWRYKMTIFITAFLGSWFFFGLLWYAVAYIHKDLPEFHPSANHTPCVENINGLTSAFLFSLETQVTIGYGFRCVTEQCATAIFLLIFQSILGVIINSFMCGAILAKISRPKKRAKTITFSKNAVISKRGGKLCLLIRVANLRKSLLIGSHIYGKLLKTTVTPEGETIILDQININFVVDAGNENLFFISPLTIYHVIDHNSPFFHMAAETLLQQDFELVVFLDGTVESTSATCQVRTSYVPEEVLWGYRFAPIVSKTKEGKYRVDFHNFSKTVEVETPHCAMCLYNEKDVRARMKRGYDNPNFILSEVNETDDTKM
HSV augment: increases HSV replication in cells | HSV replication augmentation in cells, fold increase | maximum fold increase | hit rate 0.005% among 220,000; in the data active means maximum fold increase above about 1.5; tested in PC3 cells
Insulin prom inh: TRM-6 insulin promoter activity inhibition; hit rate 0.9% among 130,000; TRM-6 cells (human fetal islet line), insulin promoter-eGFP reporter, imaging; reporter expression induced with tamoxifen; inhibition, % at 2 µM;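 active means inhibition above the mean plus 3 SD, with well images judged a real hit on visual review, cut at about 60% in these data, passing the limit was not always enough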
b-catenin transl: modulators of beta-catenin nuclear translocation; HeLa beta-catenin nuclear translocation, immunofluorescence imaging; hit rate 0.3% among 190,000; nuclear translocation activity, % at 5 µM;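 active means nuclear translocation activity above 50% at 5 µM, with a well cell count of 50 or more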;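 further: per-cell ratio of nuclear to cytoplasmic median beta-catenin stain intensity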
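Technique: fluorescence imaging of beta-catenin antibody stain plus DAPI / Material: human HeLa cell line / Incubation: compound treatment 24 h, 37°C, 5% CO2 / Read-out basis: % activation of per-cell nuclear versus cytoplasmic median beta-catenin signal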
MT stabilizer: microtubule stabilization, imaging screen; HeLa tubulin immunostaining HCS, 24 h; share of cells brighter than vehicle mean+2SD; % tubulin-high responders, % at 10 µM; hit rate 0.83% among 200,000; AID 2205;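 active means plate Z-score above 3 for both tubulin-high and condensed-nucleus cell shares, with cell loss under 80%, at 10 µM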;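 further: anti alpha tubulin signal scored within the nucleus-defined area of each cell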
Of the large screens only hits and unclear results are named; the others gave an inactive call.

COc1ccccc1C(=O)Nc1ccc(N2CCCCC2)cc1	none (no result: b-catenin transl)
O=C1CC(c2cccc([N+](=O)[O-])c2)c2cc3c(cc2N1)CCC3 (stereo unspecified)	MT stabilizer 26
CNC(=O)c1cc(C)c(-c2ccccc2)s1	Insulin prom inh 89
CC(C)NC(=O)c1onc(CSc2ccc(F)cc2)c1C(=O)O	Insulin prom inh 89 (no result: ROMK mod)
COc1ccc(NC(=O)Cc2ccc(-c3ccccc3)cc2)cn1	b-catenin transl 96, MT stabilizer 26 (no result: Insulin prom inh)
COc1ccc(C(=O)CSc2ccc(-c3ccccc3)nn2)cc1	none (no result: ROMK mod, Insulin prom inh)
COc1ccc(/C=C2\C(=O)NCC(=O)N2Cc2ccccc2)cc1	MT stabilizer 32 (no result: ROMK mod)
O=C(Nc1ccc(Cl)cc1)NC1CCCc2ccccc21 (stereo unspecified)	MT stabilizer 30 (no result: ROMK mod, b-catenin transl)
O=C(NC(Cc1c[nH]c2ccccc12)C(=O)O)/C(=C/c1ccc2c(c1)OCO2)NC(=O)c1ccccc1 (stereo unspecified)	Insulin prom inh 72.7
COc1ccc(/C(O)=C2/C(=O)C(=O)N(c3ncccn3)C2c2ccc(F)cc2)cc1 (stereo unspecified)	none (no result: ROMK mod, Insulin prom inh, MT stabilizer)
COc1ccc(S(=O)(=O)Cc2ccc(C(=O)N3CCN(c4cccc(C)c4C)CC3)o2)cc1	MT stabilizer 22 (no result: ROMK mod, Insulin prom inh)
COc1ccc(Nc2oc(-c3ccc(OC)cc3)nc2C#N)cc1	none (no result: Insulin prom inh, MT stabilizer)
CC1=NN(c2ccccc2)C(=O)/C1=C/N(C)C	none (no result: ROMK mod, Insulin prom inh, MT stabilizer)
CC(C)OC(=O)CSc1nnc(CNc2ccc(Cl)cc2)n1Cc1ccccc1	none (no result: ROMK mod)
O=C(Nc1ccccc1N1CCCCC1)c1ccc(-c2ccc(Cl)cc2)o1	b-catenin transl 64, MT stabilizer 29
CCCCNC(=O)CS(=O)Cc1nc(-c2ccc(C)cc2)oc1C (stereo unspecified)	none (no result: ROMK mod, Insulin prom inh)
CC(=O)c1sc2nc(C)cc(C)c2c1N	Insulin prom inh 76.9 (no result: ROMK mod)
Cc1cc(C)n2ncc(/C(N)=N/OC(=O)Nc3ccccc3)c2n1	none (no result: ROMK mod, Insulin prom inh, MT stabilizer)
Cc1nc2ccc(S(=O)(=O)NCC(=O)N3CCCC(C)C3)cc2s1 (stereo unspecified)	Insulin prom inh 73
COc1cc(/C=N/Nc2nncn2/N=C/c2ccc(O)c(OC)c2)ccc1O	none
CCC(CCC(=O)NNC(=O)Cc1ccc([N+](=O)[O-])cc1)C(=O)O (stereo unspecified)	none (no result: ROMK mod, Insulin prom inh, MT stabilizer)
COc1cc(C(=O)N2CCN(c3ccc(C)cc3C)CC2)cc(OC)c1OC	MT stabilizer 27.3 (no result: ROMK mod, Insulin prom inh)
O/N=C(/CN(O)/C=C1/C=CC=N1)c1cccs1	ROMK mod -5
COc1cccc(Nc2c3c(nc4c(-c5ccccc5)c(C)nn24)CCC3)c1	Insulin prom inh 94 (no result: ROMK mod)
c1ccc(CN2CCC3(CC2)Nc2ccccc2S3)cc1	none (no result: ROMK mod, Insulin prom inh, MT stabilizer)
COc1cc(/C=N/n2cnc3scc(-c4cccs4)c3c2=O)cc(OC)c1OC	MT stabilizer 30
COc1ccc(C2=Nn3c(nnc3-c3ccc(OC)cc3)SC2)cc1	MT stabilizer 29 (no result: ROMK mod, Insulin prom inh, b-catenin transl)
COc1ccc(N2CCN(c3oc(Cc4ccccc4)nc3C#N)CC2)cc1	MT stabilizer 29 (no result: ROMK mod)
COc1cccc(/C(O)=C/c2nc3ccc(C(=O)NCCc4ccc(Cl)cc4)cc3[nH]c2=O)c1	none (no result: ROMK mod)
CCOC(=O)C1=C(N)n2c(s/c(=C/c3ccco3)c2=O)=C(C(=O)OC)C1c1ccco1 (stereo unspecified)	MT stabilizer 45.8
COc1cc(C(=O)NCCOc2cccc3cccnc23)cc(OC)c1OC	MT stabilizer 40 (no result: ROMK mod)
CCOC(=O)c1c(C)[nH]c(C(=O)N/N=C/c2cccc(OC)c2)c1C	MT stabilizer 20.5 (no result: ROMK mod, HSV augment, Insulin prom inh)
N#Cc1cccc(S(=O)(=O)NCC(=O)OCC(=O)c2ccc[nH]2)c1	none (no result: Insulin prom inh)
O=C(Oc1ccc(NC2=C(Cl)C(=O)c3ccccc3C2=O)cc1)c1ccc([N+](=O)[O-])cc1	Insulin prom inh 62
CCOC(=O)c1c(N2CCCCC2)c2ccccc2[nH]c1=O	Insulin prom inh 65.6
COc1ccc(CNC(=O)C2CC(c3ccccc3C(F)(F)F)=NO2)cc1 (stereo unspecified)	none (no result: ROMK mod, Insulin prom inh, MT stabilizer)
Cc1nc2ccccc2n1/N=C/c1ccc([N+](=O)[O-])s1	MT stabilizer 10.1
Brc1ccc(-c2csc(N3CCOCC3)n2)cc1	none (no result: Insulin prom inh)
CCOCc1c(C(=O)NC2=Nc3ccccc3NC(CC)=C2C(=O)OCC)oc2ccccc12	MT stabilizer 20 (no result: Insulin prom inh)
COc1cc(NC(=S)NC(=O)c2c(OC)cccc2OC)ccc1NC(=O)c1cccs1	MT stabilizer 21 (no result: ROMK mod)
O=C(N/C(=C/c1cccnc1)C(=O)N1CCOCC1)c1ccccc1Br	none
Cc1ccc2c(CC(=O)NCc3ccco3)coc2c1C	b-catenin transl 113.8, MT stabilizer 41.3
COc1ccc(Nc2oc(-c3ccc(Cl)cc3)nc2C#N)cc1	b-catenin transl 63, MT stabilizer 39 (no result: ROMK mod)
COc1ccc2nc(NC(=O)c3cccc(S(=O)(=O)N4CCOCC4)c3)sc2c1	Insulin prom inh 74 (no result: ROMK mod)
Cc1ccc2cc(C3C(C#N)=C(N)Oc4c3ccc3cccnc43)c(=O)[nH]c2c1 (stereo unspecified)	none (no result: ROMK mod)
O=c1cc(CSc2ccc(Cl)cc2)nc(-c2ccncc2)[nH]1	none
Cc1nnsc1SCCNC(=O)Nc1ccc(Cl)cc1	none (no result: Insulin prom inh)
Clc1ccccc1OCCCCn1ccnc1	none
CCNC(=S)N=Nc1c(O)[nH]c2ccc(C(C)C)cc12	Insulin prom inh 64.3
CCOc1ccc(Nc2nc(Cc3nnc(SCC(=O)NCc4ccco4)n3CC)cs2)cc1	b-catenin transl 148.0 (no result: ROMK mod)
CCOc1cc(C)c(Cl)cc1S(=O)(=O)n1cnc2ccccc21	none (no result: b-catenin transl)
CC(C)(C)c1nnc(NC(=O)c2cc(-c3ccccc3)nc3ccccc23)s1	none (no result: ROMK mod)
Cc1cc(S(=O)(=O)N2CCCC2)ccc1OCC(=O)N1CCOCC1	Insulin prom inh 78
Cc1ccc(-n2nc(C)c3onc(C)c3c2=O)cc1	none (no result: ROMK mod, Insulin prom inh, MT stabilizer)
CC1=Nc2cc(C(=O)NCc3ccco3)ccc2Sc2ccc(C)cc21	b-catenin transl 73
N#C/C(=C\c1ccccc1[N+](=O)[O-])C(=O)Nc1ccc(S(N)(=O)=O)cc1	none (no result: ROMK mod, Insulin prom inh, MT stabilizer)
Cc1ccc(C2CC(=O)Nc3c2ccc2ccccc32)cc1[N+](=O)[O-] (stereo unspecified)	none
CCOc1ccc2cc(C#N)c(SCC(=O)NC(C)CC)nc2c1 (stereo unspecified)	MT stabilizer 44
O=C(c1nc2ccccn2c1CN1CCC(Cc2ccccc2)CC1)N1CCCC1	none (no result: Insulin prom inh)
COc1ccc(NS(=O)(=O)c2cc(NC(=O)c3ccco3)ccc2N2CCCC2)cc1	MT stabilizer 15 (no result: ROMK mod, Insulin prom inh)
Cc1ccc(C)c(SCC(=O)NC(=O)Nc2ccc3c(c2)OCCO3)c1	Insulin prom inh 80
COc1ccc(CC(=O)OCC(=O)Nc2ccc(Br)cc2)cc1	none (no result: Insulin prom inh)
COc1ccc(/C=N/NC(=O)c2ccccc2O)cc1Cn1cc([N+](=O)[O-])cn1	none (no result: Insulin prom inh, MT stabilizer)
COc1ccc2nc(NCc3ccccc3)[nH]c2c1	MT stabilizer 42.6 (no result: ROMK mod)
O=C(/C=C/c1ccccc1Cl)c1ccccc(=O)c1O	ROMK mod -4.17 (no result: b-catenin transl)
COC(=O)C1=C(C(=O)OC)[C@@H]2Nc3ccccc3[C@@]23C[C@@H](C(=O)OC)N(C(C)=O)C3=N1	none (no result: ROMK mod, Insulin prom inh, MT stabilizer)
